High-throughput results (PubChem BioAssay)
Dyrk1A ADPGlo = Dyrk1A (rat) kinase inhibition; Q63470; 310,000 tested, 0.43% active; inhibition, % at 12.5 µM; ADP-Glo luminescence, NFATc1 peptide; in the data active means inhibition above about 50%
PvdQ inh = P. aeruginosa PvdQ acylase inhibition. purified PvdQ acylase, fluorescence plate reader. inhibition, % at 10 µM. 340,000 tested, 0.063% active. AID 488965; in the data active means inhibition above about 30%, passing the limit was not always enough
Tb MetRS inh = blocks T. brucei methionyl-tRNA synthetase activity | purified T. brucei MetRS, ATP depletion, Kinase-Glo luminescence | inhibition, % at 11.9 µM | 360,000 tested, 0.4% active;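 active means inhibition above a per-plate cutoff of the control wells' mean inhibition plus 3 SD, cut at about 5.5% in these data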
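Test system – parasite MetRS enzyme · Reagent – substrates ATP, L-methionine and bulk Escherichia coli tRNA · Doses – 11.9 µM compound single dose, 0.9% DMSO · Times – 15 min enzyme-compound preincubation, 2 h reaction, 10 min detection, 25 °C · Signal – Kinase-Glo luminescence, ATP depletion format · Controls – DMSO-only wells as low control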
CDK5 p35 inh = inhibitors of human CDK5/p35 kinase; Q00535+Q15078; 330,000 tested, 0.01% active; inhibition, % at 10 µM; Recombinant CDK5/p35, ADP-Glo luminescence, 60 min;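 active means highest replicate inhibition of at least 50% and at least 75% of replicates reaching 50%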
Target sequence (Q00535 whole entry, looked up): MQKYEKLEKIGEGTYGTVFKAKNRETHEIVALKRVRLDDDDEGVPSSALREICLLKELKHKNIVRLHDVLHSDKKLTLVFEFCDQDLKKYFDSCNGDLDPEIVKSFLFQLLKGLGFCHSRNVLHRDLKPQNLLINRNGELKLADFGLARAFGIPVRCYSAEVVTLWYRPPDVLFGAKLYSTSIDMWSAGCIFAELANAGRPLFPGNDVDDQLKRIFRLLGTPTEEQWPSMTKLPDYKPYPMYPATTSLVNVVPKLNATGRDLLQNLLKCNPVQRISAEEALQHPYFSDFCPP
Target sequence (Q15078 whole entry, looked up): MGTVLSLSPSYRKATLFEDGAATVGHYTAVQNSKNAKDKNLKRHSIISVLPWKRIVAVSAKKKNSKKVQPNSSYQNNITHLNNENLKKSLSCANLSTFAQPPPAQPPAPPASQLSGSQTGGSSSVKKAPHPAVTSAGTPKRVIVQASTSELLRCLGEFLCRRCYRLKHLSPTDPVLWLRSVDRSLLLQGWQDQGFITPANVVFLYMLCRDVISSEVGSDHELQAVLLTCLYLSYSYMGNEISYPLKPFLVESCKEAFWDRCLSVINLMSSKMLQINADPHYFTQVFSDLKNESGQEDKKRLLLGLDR
CAL PDZ FP-1 = blocks peptide binding to human CAL PDZ domain; Q9HD26; purified CAL PDZ, TMR-peptide fluorescence polarization, 1 h; inhibition, % at 20 µM; 330,000 tested, 0.02% active;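 active means highest replicate inhibition of at least 40%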
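Assay system – tagged CAL PDZ protein CerCALP, purified · Timing – 1 h at RT · Compound – single point, 20 µM · Measured by – fluorescence polarization from S- and P-plane intensities, G-factor corrected · Evaluation – inhibition from polarization loss · Probe or stimulus – TMR reporter peptide T*-PRC34 · Buffer or medium – pH 7.4 phosphate-saline buffer, reducing agent, detergent, IgG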
CAL PDZ FP-2 = inhibitors of human CAL PDZ peptide binding | purified CAL PDZ, TMR-peptide fluorescence polarization, 1 h | AID 602252 | inhibition, % at 24.9 µM | 300,000 tested, 0.92% active;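 active means mean inhibition of at least 30% with at least half of replicates also reaching 30%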
Dyrk1A artifact = ADP-Glo luciferase interference, Dyrk1A counter-screen. ADP-Glo luciferase artifact assay, no Dyrk1A, luminescence. AID 588348. AC50, µM (doses to about 12 µM). 1,300 tested, under 10 active. shares compounds with Dyrk1A ADPGlo;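 active means fitted half-maximal dose AC50 no more than ten times the top valid tested dose, with luminescence dropping as dose rises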
Tb MetRS conf = Trypanosoma brucei MetRS inhibition confirmed; AID 624412; T. brucei MetRS enzyme, luminescence (ATP depletion); shares compounds with Tb MetRS inh; 1,400 tested, 93% active; inhibition, % at 11.9 µM; in the data active means inhibition above about 7%
Jurkat cytotox = counter-screen for T. brucei MetRS inhibitors: Jurkat cell cytotoxicity; shares compounds with Tb MetRS inh; 1,400 tested, 12% active; AID 624413; Jurkat cells viability, ATP luminescence; inhibition, % at 8.3 µM; in the data active means inhibition above about 15%
TbMetRS FP orth = orthogonal test for Trypanosoma brucei MetRS inhibitors; shares compounds with Tb MetRS inh; purified T. brucei MetRS, fluorescence polarization; inhibition, % at 11.9 µM; 1,400 tested, 44% active; in the data active means inhibition above about 17%
Of the large screens only hits and unclear results are named; the others gave an inactive call (follow-up assays come after a bar, where shown); ! = repeats disagree. Rows were chosen to be rich in hits. Some 1.4% of all compounds tested hit in one or more screens of this group.

Cc1ccc2nc3c(cc2c1)CC1(C(=O)N(C)C(=O)N(C)C1=O)C1COCCN31 (centres undefined)	Tb MetRS inh 7.1 | Tb MetRS conf inactive | Jurkat cytotox inactive | TbMetRS FP orth inactive
Clc1ccc(C(c2ccc(Cl)cc2)n2cc[n+](CC(OCc3ccc(Cl)cc3Cl)c3ccc(Cl)cc3Cl)c2)cc1 (centres undefined)	Tb MetRS inh 8.7 | Tb MetRS conf 13 | Jurkat cytotox 82 | TbMetRS FP orth 178
CCN(CC)C(=O)c1ccc(NC(=O)c2ccc(-n3cncn3)c([N+](=O)[O-])c2)cc1	Tb MetRS inh 8.0 | Tb MetRS conf 43 | Jurkat cytotox inactive | TbMetRS FP orth 26
NC(=O)c1cn(C2OC(CO)C(O)C2O)c2ncnc(N)c12 (centres undefined)	Dyrk1A ADPGlo 88!, Tb MetRS inh 5.9! | Dyrk1A artifact inactive | Tb MetRS conf 12 | Jurkat cytotox 97 | TbMetRS FP orth inactive
Clc1ccc(COC(Cn2ccnc2)c2ccc(Cl)cc2Cl)cc1 (centres undefined)	Tb MetRS inh 6.1 | Tb MetRS conf 20 | Jurkat cytotox inactive | TbMetRS FP orth inactive
O=C1Nc2ccccc2C1Cc1nc2ccccc2c(=O)n1-c1ccccc1 (centres undefined)	Tb MetRS inh 9.1 | Tb MetRS conf 6.2 | Jurkat cytotox inactive | TbMetRS FP orth inactive
COCCCn1c(N)c(C(=O)OCCOC)c2nc3ccccc3nc21	none
Cc1nc2cc(OC(=O)N(C)Cc3cccc(-c4ccncc4)c3)ccc2s1	none (no result: Dyrk1A ADPGlo, PvdQ inh, CDK5 p35 inh, CAL PDZ FP-1, CAL PDZ FP-2)
Cc1nc2c(=O)n(C)c(=O)nc-2n(C)n1	Dyrk1A ADPGlo 76, Tb MetRS inh 30 | Dyrk1A artifact inactive | Tb MetRS conf 22 | Jurkat cytotox 91 | TbMetRS FP orth inactive
Nc1c(C(=O)NC2CCCC2)c2nc3ccccc3nc2n1CC1CCCO1 (centres undefined)	Tb MetRS inh 7.5 | Tb MetRS conf inactive | Jurkat cytotox inactive | TbMetRS FP orth inactive
CCNC(=O)[C@H]1O[C@@H](n2cnc3c(N)ncnc32)[C@H](O)[C@@H]1O	none
CCN(CC)C(=O)c1ccc(NC(=O)c2cccc(C(F)(F)F)c2)cc1	none (no result: CAL PDZ FP-2)
CCOC(=O)[C@]12Cc3c(cc(OC)c(OC)c3OC)[C@H]1N(C1CCCCC1)C(=O)c1ccccc12	none (no result: Dyrk1A ADPGlo, PvdQ inh, CDK5 p35 inh, CAL PDZ FP-1, CAL PDZ FP-2)
CC(CC(C#N)(c1ccccc1)c1ccccc1)N1CCOCC1 (centres undefined)	none
CSc1ccc(C(=O)C2CCCN(Cc3cccnc3)C2)cc1 (centres undefined)	none
COC1CC2C=C(C)C=CC=CC(=O)NC(c3ccccc3)CC=CCCC(O)CC(=O)C2=C1O (centres undefined)	none (no result: Dyrk1A ADPGlo, PvdQ inh, CDK5 p35 inh, CAL PDZ FP-1, CAL PDZ FP-2)
CCCCCN1C(=O)c2cc(OC)ccc2[C@@]2(C(=O)OCC)Cc3cc(OC)ccc3[C@@H]12	none (no result: Dyrk1A ADPGlo, PvdQ inh, CDK5 p35 inh, CAL PDZ FP-1, CAL PDZ FP-2)
O=C(NCC1=C(c2cccc3ccccc23)C[C@@H]2CC[C@H]1N2Cc1ccco1)c1ccc([N+](=O)[O-])cc1	none (no result: Dyrk1A ADPGlo, PvdQ inh, CDK5 p35 inh, CAL PDZ FP-1, CAL PDZ FP-2)
Oc1ccc(O)c2c1C1(Cl)C(Cl)=C(Cl)C2(Cl)C1(Cl)Cl	none
Cc1ccc2nc3c(cc2c1)CC1(C(=O)N(C)C(=O)N(C)C1=O)C1CCCCN31 (centres undefined)	none (no result: CAL PDZ FP-1)
CSc1ccc(C(=O)C2CCCN(Cc3cc4ccccc4[nH]3)C2)cc1 (centres undefined)	Tb MetRS inh 7.1 | Tb MetRS conf 15 | Jurkat cytotox inactive | TbMetRS FP orth inactive
CN(C)Cc1c[nH]c2cc([N+](=O)[O-])ccc12	Tb MetRS inh 6.7 | Tb MetRS conf 30 | Jurkat cytotox inactive | TbMetRS FP orth inactive
COc1ccc(Cn2c(N)c(C(=O)NCc3ccco3)c3nc4ccccc4nc32)cc1OC	Tb MetRS inh 8.0 | Tb MetRS conf inactive | Jurkat cytotox inactive | TbMetRS FP orth inactive
CCOC(=O)c1c(NS(=O)(=O)c2ccccc2)n(CCCOC)c2nc3ccccc3nc12	Tb MetRS inh 14 | Tb MetRS conf inactive | Jurkat cytotox inactive | TbMetRS FP orth inactive
